Measured values gathered from unrelated publications.
Compare with care: the assays were run in different laboratories.
Target: Protein kinase C theta type (PRKCQ, Homo sapiens, UniProt Q04759)

COc1cc(Cl)c(C(=O)N[C@@H](CN[C@H]2CC[C@@H](N)CC2)Cc2ccc(C#N)cc2)cc1-c1ccc(CN[C@H](C)c2ccc(C)cc2)o1 — remaining activity (enzyme activity, inhibitor; 1 µM): 106%
O=C(Nc1cnn(-c2csc(C(=O)NC3COC3)c2)c1)Nc1c(F)cccc1Cl — remaining activity (enzyme activity, inhibitor; 5 µM): 94.7%
Cc1cnc(NC2CCOCC2)nc1-n1cnc(C(=O)NC(CN)c2cc(F)cc(Cl)c2)c1 (stereo not drawn) — remaining activity (enzyme activity, inhibitor, radiometric; 1 µM): 99%
O=C(NCc1ncc(C(F)(F)F)cc1Cl)c1ccc2c(c1)C1(CCS(=O)(=O)CC1)[C@H](C1CC1)N2S(=O)(=O)c1ccc(F)cc1 — remaining binding (cell-free assay, competition with immobilised ligand; 1 µM): 100%
C[C@@H]1CCN(C(=O)CC#N)C[C@@H]1N(C)c1ncnc2[nH]ccc12 — remaining signal (cell-free assay; 0.5 µM): 89%
CC(=O)N1CCC(c2ccc(C(=O)NC(=N)N)cc2C(F)(F)F)CC1 — remaining binding (cell-free assay, competition with immobilised ligand; 1 µM): 91%
Cn1cnc(Br)c1C1=CN(c2ncnc3[nH]cnc23)CCS1 — inhibition (enzyme activity, inhibitor, radiometric; 2 µM): 97.9%
F[C@@H]1CCN(c2nccc(-c3cnn4ncccc34)n2)C1 — remaining binding (binding; 1 µM): 100%
CCC(=O)N[C@@H]1CC[C@H](C(=O)N(C)c2ccc(-c3nc4ccccc4o3)cc2)C1 — remaining binding (cell-free assay, competition with immobilised ligand; 1 µM): 76%
O=C1NC(=O)c2cc(Nc3ccc(F)cc3)c(Nc3ccc(F)cc3)cc21 — remaining signal (cell-free assay; 0.5 µM): 98.7%
COc1cc2ncnc(Nc3ccc(Oc4ccccc4)c(C)c3C)c2cc1OC — inhibition (enzyme activity, inhibitor; 1 µM): 8%
CNCc1ccc(-c2cc(-c3nc(-c4ccc(S(=O)(=O)C(C)C)cc4)cnc3N)on2)cc1 — inhibition (enzyme activity, inhibitor; 2 µM): 0%
CC[C@H](CO)Nc1nc(NCc2ccccc2)c2ncn(C(C)C)c2n1 — remaining signal (cell-free assay; 0.5 µM): 90%
CNC(=O)c1cc(Oc2ccc(NC(=O)Nc3ccc(Cl)c(C(F)(F)F)c3)cc2)ccn1 — inhibition (enzyme activity, inhibitor; 0.3 µM): 3%
Nc1nc(Nc2ccc(S(N)(=O)=O)cc2)nn1C(=O)c1c(F)cccc1F — remaining signal (cell-free assay; 0.5 µM): 114%
CO[C@@H](C)c1c(Nc2ccc([C@@H](N(C)C(=O)C3CCS(=O)(=O)CC3)C(F)(F)F)cc2)cnc2cc(Cl)nn12 — remaining binding (cell-free assay, competition with immobilised ligand; 1 µM): 98%
CN(C)C1CCN(CC#Cc2nn(C3CCCC3)c3nc(NCc4ccccc4)ncc23)C1 (stereo not drawn) — inhibition (enzyme activity, inhibitor, FRET; 1 µM): 19%
CC(C)(C)c1nc(-c2cccc(NS(=O)(=O)c3c(F)cccc3F)c2F)c(-c2ccnc(N)n2)s1 — remaining activity (enzyme activity, inhibitor, radiometric; 1 µM): 120%
COc1ccc2c(c1)O[C@H](c1ccc(OC)c(OC)c1)C[C@@H]2NC(=O)C1(c2ccc3c(c2)OC(F)(F)O3)CC1 — remaining binding (cell-free assay, competition with immobilised ligand; 1 µM): 100%
Cc1ccc(Nc2nccc(N(C)c3ccc4c(C)n(C)nc4c3)n2)cc1S(N)(=O)=O — inhibition (enzyme activity, inhibitor; 10 µM): -3%
CCOc1cc(-c2nncn2C)ccc1Nc1ncc2cc(C)nc(NCC(C)(C)C)c2n1 — inhibition (enzyme activity, inhibitor, FRET; 1 µM): < 15%
CCN(CC)c1ccc(C2=NNC(=O)CC2C)cc1[N+](=O)[O-] (stereo not drawn) — remaining activity (enzyme activity, inhibitor; 10 µM): 98%
CC(=O)Nc1c(C(C)=O)c(=O)n(C)c2nc(-c3ccc(Cl)cc3Cl)c(-c3ccc(Cl)cc3)cc12 — remaining binding (cell-free assay, competition with immobilised ligand; 1 µM): 100%
CC(C)(O)[C@H]1CC[C@H](Nc2ccc3ncc(-c4cccc(C(F)(F)F)c4)n3n2)CC1 — remaining activity (enzyme activity, inhibitor; 1 µM): 86.1%
Nc1cnc(N2CCc3cc(S(=O)(=O)Nc4c(F)cc(Cl)cc4F)cc(N4CCCC4=O)c32)nc1 — remaining binding (cell-free assay, competition with immobilised ligand; 1 µM): 89%
Cc1ccc(C(=O)Nc2ccc(CN3CCN(C)CC3)c(C(F)(F)F)c2)cc1C#Cc1cnc2cccnn12 — remaining activity (enzyme activity; 23.5 nM): 96%
CC1=C(C#N)[C@@H](c2ccc3[nH]nc(C)c3c2)C(C#N)=C(c2ccc(Cl)cc2)N1 — remaining binding (cell-free assay, competition with immobilised ligand; 1 µM): 100%
Cn1cncc1C1=CN(c2ncnc3[nH]cnc23)CCS1 — inhibition (enzyme activity, inhibitor, radiometric; 2 µM): 97.9%
Cc1cc(NC(=O)c2cccc3cc(-c4cccc5[nH]nc(N)c45)ccc23)ccc1F — activity vs control (enzyme activity, inhibitor; 0.1 µM): 93%
CCCOc1ccc(OC)c(F)c1C(=O)c1ccc(C(=O)N[C@@H]2CNC[C@H]2NC(=O)c2ccc3[nH]ncc3c2)cc1 — remaining activity (enzyme activity, inhibitor; 10 µM): 22%
